Sampled rows, rich in hits. Any-hit rate of the full collection: about 1.8%.
MBD2 inh: inhibitors of human MBD2 binding to methylated oligonucleotide; TR-FRET; 0.31% of 370,000 active; Q9UBB5; inhibition, % at 4.4 µM; AID 686964; in the data active means inhibition above about 13%
Target sequence (Q9UBB5 whole entry, looked up): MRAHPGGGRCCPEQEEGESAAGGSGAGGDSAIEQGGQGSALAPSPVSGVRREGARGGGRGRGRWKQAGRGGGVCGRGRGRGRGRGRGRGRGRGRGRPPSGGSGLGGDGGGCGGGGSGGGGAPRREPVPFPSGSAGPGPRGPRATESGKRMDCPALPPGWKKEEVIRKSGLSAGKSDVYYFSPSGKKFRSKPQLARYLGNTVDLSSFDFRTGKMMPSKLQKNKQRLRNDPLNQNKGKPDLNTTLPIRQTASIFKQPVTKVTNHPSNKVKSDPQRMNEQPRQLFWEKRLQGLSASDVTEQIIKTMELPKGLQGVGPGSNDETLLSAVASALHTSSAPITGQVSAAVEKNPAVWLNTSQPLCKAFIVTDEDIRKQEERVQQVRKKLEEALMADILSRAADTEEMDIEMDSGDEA
core dimer inh: HCV core protein dimerization inhibition; TR-FRET GST/Flag-core106 dimerization, 1536-well; inhibition, % at 5 µM; 0.33% of 300,000 active;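 active means inhibition above the mean of all tested compounds plus 3 SD, set per screening campaign, cut at about 45% in these data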
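System: GST/Flag-tagged HCV core106 proteins. Incubation: compound-protein-antibody incubation 4 h at 22.5 °C. Technique: HTRF with 340 nm excitation, 617/671 nm emission. Medium: KF-containing HEPES buffer, pH 7.45, DTT, CHAPS, BSA. Read-out: inhibition (%) from 671 over 617 nm ratio. Also added: Eu(K)-anti-GST 90 ng/mL plus XL665-anti-Flag 1 µg/mL.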
LEDGF integ inh: blocks HIV-1 LEDGF/p75-dependent DNA integration | 0.64% of 370,000 active | inhibition, % at 3.7 µM | TR-FRET IN-LEDGF/p75 DNA integration, Eu/Cy5;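 active means inhibition above the screen-wide mean plus 3 SD, cut at about 13% in these data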;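 further: signal is the Cy5 over europium emission ratio at 671 and 618 nm; 0% = plate median of compound wells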
UHRF1 binding: human UHRF1 methylated DNA binding inhibitors; UHRF1 binding to methylated oligo, TR-FRET; inhibition, % at 4.4 µM; 0.75% of 370,000 active; Q96T88; in the data active means inhibition above about 21%;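 further: UHRF1 SRA domain binding a hemimethylated CpG hairpin DNA probe; 0% = median of test compound wells and 100% = reference inhibitor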
TDP2 inh: TDP2 (human) inhibition, absorbance primary screen | O95551 | recombinant TDP2, T5PNP hydrolysis, p-nitrophenol absorbance 415 nm | inhibition, % at 12.8 µM | 0.34% of 370,000 active;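 active means inhibition above the mean of all tested compounds plus 3 SD, set per campaign, cut at about 25% in these data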;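 further: 0% = DMSO with enzyme and 100% = buffer with substrate but no TDP2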
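test system = human TDP2 enzyme | input = TDP2 enzyme at 120 nM final | medium = 50 mM Tris-HCl pH 7.5 with Mg2+, KCl, DTT, BSA | also added = T5PNP substrate, 5 mM | times = 2 h at 37 °C | technique = epi absorbance | benchmarks = high control without enzyme, low control DMSO plus TDP2 | replication = each compound tested once, singlicate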
IN multimer up: HIV-1 integrase multimerization activation, counter-screen; TR-FRET HIV-1 integrase multimerization, biochemical; 17% of 2,000 active; activation, % at 7.7 µM; shares compounds with LEDGF integ inh; AID 1053131; in the data active means activation above about 8.9%
TR-FRET interf: TR-FRET optical interference, LEDGF/p75 integration counter-screen | shares compounds with LEDGF integ inh | inhibition, % at 7.7 µM | 2,000 tested, under 10 active | TR-FRET optical interference counterscreen, HIV-1 IN multimerization;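 active means inhibition above the mean over all tested compounds plus 3 SD, which no compound reached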;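 further: 0% = integrase with antibodies and DMSO and 100% = antibodies without integrase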
IN-LEDGF confirm: LEDGF/p75-dependent HIV-1 integration inhibition, confirmation. 36% of 2,000 active. TR-FRET LEDGF/p75-dependent HIV-1 integration, biochemical. inhibition, % at 3.7 µM. AID 1053136. shares compounds with LEDGF integ inh; in the data active means inhibition above about 14%
* hit, by the source's call.

For O=C1NC(=Nc2ccccc2)S/C1=C\C=C\c1ccco1 the results were MBD2 inh 4, core dimer inh 21, LEDGF integ inh 34*, UHRF1 binding 13, TDP2 inh 5, IN multimer up 16*, TR-FRET interf -57 and IN-LEDGF confirm 58*.
Screening COc1ccc(Cl)cc1NC(=O)NNC(=O)C(=O)Nc1ccc(F)cc1 returned MBD2 inh 0, LEDGF integ inh 65*, UHRF1 binding -2, TDP2 inh -3, IN multimer up 0, TR-FRET interf 2 and IN-LEDGF confirm 4.
`Cc1ccc(NC(=O)c2ccc(S(=O)(=O)NCC3CCCO3)cc2)cc1` (configuration not stated) gave MBD2 inh 5, core dimer inh -6, LEDGF integ inh 4, UHRF1 binding 6 and TDP2 inh -21.
COC(=O)[C@]12C[C@H](CC(=O)NCc3ccc(OC)c(OC)c3)C(=O)N(CCC3=CCCCC3)C1=C[C@H](C1CCCC1)O[C@@H]2C was read as MBD2 inh -2, LEDGF integ inh -2, UHRF1 binding -2 and TDP2 inh -12.
Screening O=S(=O)(Nc1ccc(O)c2ncccc12)c1ccccc1F returned MBD2 inh -11, LEDGF integ inh 29*, UHRF1 binding -6, TDP2 inh 14, IN multimer up 1, TR-FRET interf -6 and IN-LEDGF confirm 44*.
For Cc1ccccc1CNC(=O)C1C2C=CC3(CN(Cc4ccccc4)C(=O)C13)O2 (configuration not stated) the results were MBD2 inh 4, LEDGF integ inh 3, UHRF1 binding 0 and TDP2 inh 3.
`Clc1ccccc1Cn1ccc2ccc(-c3ccc4ccn(Cc5ccccc5Cl)c4c3)cc21` gave MBD2 inh -1, LEDGF integ inh -2, UHRF1 binding 1 and TDP2 inh 15.
Screening CCOC(=O)[C@]12CCCCC/C=C\1N(Cc1ccc(OC)cc1)C(=O)[C@H]2CC(=O)NCC1CCCCC1 returned MBD2 inh 0, LEDGF integ inh -3, UHRF1 binding 4 and TDP2 inh -7.
For Fc1ccc(/C=N/Nc2nn[nH]n2)cc1 the results were MBD2 inh 7, core dimer inh -3, LEDGF integ inh 3, UHRF1 binding -1 and TDP2 inh -3.
For CCN(C(=O)CSc1nnc(-c2cccnc2)n1Cc1ccco1)c1ccccc1C the results were MBD2 inh -5, LEDGF integ inh 0, UHRF1 binding -3 and TDP2 inh -3.
Screening COc1ccc(C2C(C#N)=C(N)OC3=C2C(=O)CC(C)(C)C3)cc1Cn1nc(C)c([N+](=O)[O-])c1C (configuration not stated) returned MBD2 inh -2, core dimer inh 17, LEDGF integ inh 14*, UHRF1 binding -2, TDP2 inh 3, IN multimer up 1, TR-FRET interf -6 and IN-LEDGF confirm -5.
`O=[N+]([O-])c1cc2oc3c(c2c(C=NCc2ccccc2)c1O)CCCC3` gave MBD2 inh -7, core dimer inh 17, LEDGF integ inh 25*, UHRF1 binding -8, TDP2 inh 8, IN multimer up 1, TR-FRET interf -6 and IN-LEDGF confirm 71*.
C/C=C/COC(=O)c1[nH]c2c(c1C)C(=O)CC(c1ccco1)C2 (configuration not stated) was read as MBD2 inh 10, core dimer inh 53*, LEDGF integ inh 18*, UHRF1 binding 20, TDP2 inh 5, IN multimer up 5, TR-FRET interf -16 and IN-LEDGF confirm 21*.
`CCOC(=O)c1c2c(n(C)c1C)C(=O)C(=O)c1ccc(Br)cc1-2` gave MBD2 inh 5, core dimer inh 19, LEDGF integ inh 7, UHRF1 binding 0 and TDP2 inh -3.

Screening results: PubChem BioAssay, The Scripps Research Institute Molecular Screening Center
